Reference: ChEMBL document CHEMBL2434829, “Synthesis of new andrographolide derivatives and evaluation of their antidyslipidemic, LDL-oxidation and antioxidant activity” (2013)
Active and inactive are the calls of the source. The calls are words filed in the database; no cut-off is given here.

Key:
[1] = Antioxidant activity assessed as reduction of microsomal lipid per-oxidation level by measuring formation of malondialdehyde at 200 ug/ml after 90 mins by spectrophotometric analysis relative to control; type: functional; parameters: scale not given: the % may be the effect or the level left
Rattus norvegicus [2] = assay: Antidyslipidemic activity in Charles foster rat assessed as decrease in triton WR-1339-induced triglyceride level in plasma at 100 mg/kg, po after 18 hrs relative to triton-treated rat; type: functional; parameters: scale not given: the % may be the effect or the level left
Outline: (§1)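 Male adult Charles Foster rats (200–225 g), six per group. Triton WR-1339 400 mg/kg i.p., with test agent given orally at the same time as a gum acacia suspension in water; food withdrawn. Controls received vehicle. At 18 h, retro-orbital EDTA blood taken and centrifuged 2500 × g for 10 min at 4 °C. Plasma diluted 1:3 in saline; TC, PL and TG read enzymatically on an autoanalyzer. Percent change against triton group.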

Rattus norvegicus [3] = assay: Antidyslipidemic activity in Charles foster rat assessed as decrease in triton WR-1339-induced phospholipid level in plasma at 100 mg/kg, po after 18 hrs relative to triton-treated rat; type: functional; parameters: scale not given: the % may be the effect or the level left; outline: as §1
[4] = Antioxidant activity assessed as decrease in superoxide anions level by measuring formation of formazone at 200 ug/ml after 30 mins by spectrophotometric analysis relative to control; type: functional; parameters: scale not given: the % may be the effect or the level left
Outline: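 Superoxide made enzymatically with xanthine ([…]), xanthine oxidase (0.04 U) and nitroblue tetrazolium (320 µM) in 100 mM phosphate buffer pH 8.2. Compound at 200 µg/mL, sonicated in buffer. Incubated 37 °C for 30 min, stopped with glacial acetic acid, formazan read spectrophotometrically. Allopurinol as standard.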

Rattus norvegicus [5] = assay: Antidyslipidemic activity in Charles foster rat assessed as decrease in triton WR-1339-induced total cholesterol level in plasma at 100 mg/kg, po after 18 hrs relative to triton-treated rat; type: functional; parameters: scale not given: the % may be the effect or the level left; outline: as §1
[6] = Antioxidant activity assessed as decrease in hydroxyl radicals level by measuring formation of malondialdehyde at 200 ug/ml after 90 mins by spectrophotometric analysis relative to control; type: functional; parameters: scale not given: the % may be the effect or the level left
Outline: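 Hydroxyl radicals generated without enzyme from deoxyribose 2.8 mM, FeSO4·7H2O 2 mM, sodium ascorbate 2.0 mM and H2O2 2.8 mM in 50 mM KH2PO4 pH 7.4. Compound at 200 µg/mL. Incubated 37 °C for 90 min. Mannitol as standard.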

Rattus norvegicus [7] = assay: Antidyslipidemic activity in Charles foster rat assessed as increase in triton WR-1339-reduced post heparin lipolytic activity level in plasma at 100 mg/kg, po after 18 hrs by spectrophotometric analysis relative to triton-treated rat; type: functional; parameters: scale not given: the % may be the effect or the level left
Outline: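 Triton WR-1339 hyperlipidemia in male Charles Foster rats: 400 mg/kg i.p. plus oral dose in gum acacia vehicle, fasted, 6 rats/group. Plasma taken 18 h later from retro-orbital blood. Post-heparin lipolytic activity measured spectrophotometrically as nmol free fatty acids formed/h/ml plasma. Percent change against triton-only rats; mean ± SD.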

Rattus norvegicus [8] = assay: Antidyslipidemic activity in Charles foster rat assessed as increase in triton WR-1339-reduced lipoprotein lipase level in liver at 100 mg/kg, po relative to triton-treated rat; type: functional, organism-based; parameters: dose 100 mg/kg
Outline: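 Rats given triton WR-1339 (400 mg/kg i.p.) with oral test agent in gum acacia, 6 per group. Liver homogenized 10% w/v in cold 100 mM phosphate buffer pH 7.2 and assayed for total lipoprotein lipase lipolytic activity. Mean ± SD.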

| Structure (SMILES) | Activity [1] | Activity (Rattus norvegicus [2]) | Activity (Rattus norvegicus [3]) | Activity [4] | Activity (Rattus norvegicus [5]) | Activity [6] | Activity (Rattus norvegicus [7]) | Activity (Rattus norvegicus [8]) |
| --- | --- | --- | --- | --- | --- | --- | --- | --- |
| C=C1CC[C@@H]2[C@](C)(CO)[C@H](O)CC[C@@]2(C)[C@@H]1CCC1=CCOC1=O [DEOXYANDROGRAPHOLIDE] | 13% | 12% | 14% | 11% | 17% | 16% | 6% |  |
| C=C1CC[C@@H]2[C@](C)(COS(=O)(=O)c3ccc(C)cc3)[C@H](O)CC[C@@]2(C)[C@@H]1C/C=C1/C(=O)OC[C@H]1OC(C)=O | 29% | 22% | 22% | 27% | 20% | 30% | 13% |  |
| C=C1CC[C@@H]2[C@](C)(COC(C)=O)[C@H](OC(C)=O)CC[C@@]2(C)[C@@H]1C/C=C1/C(=O)OC[C@H]1OC(C)=O | 11% | 18% | 16% | 12% | 19% | 16% | 11% |  |
| C[C@]1(CO)[C@H]2CC[C@@]3(CO3)[C@@H](C/C=C3/C(=O)OC[C@H]3O)[C@]2(C)CC[C@H]1O | 14% | 14% | 17% | 17% | 15% | 15% | 6% |  |
| Oc1ncnc2[nH]ncc12 |  |  |  | 54% |  |  |  |  |
| C=C1CC[C@@H]2[C@](C)(CO)[C@H](O)CC[C@@]2(C)[C@@H]1CCC1C(=O)OC[C@H]1O (stereo partly specified) | 10% | 11% | 10% | 14% | 12% | 11% | 5% |  |
| C=C1CC[C@@H]2[C@](C)(COS(=O)(=O)c3c(C)cc(C)cc3C)[C@H](O)CC[C@@]2(C)[C@@H]1C/C=C1/C(=O)OC[C@H]1O | 26% | 20% | 20% | 23% | 22% | 25% | 12% |  |
| C=C1CC[C@@H]2[C@](C)(CO)[C@H](O)CC[C@@]2(C)[C@@H]1C/C=C1\C=COC1=O | 13% | 18% | 17% | 16% | 19% | 18% | 10% |  |
| CC1CC[C@@H]2[C@](C)(CO)[C@H](O)CC[C@@]2(C)[C@@H]1CCC1C(=O)OC[C@H]1O (stereo partly specified) | 14% | 15% | 13% | 13% | 11% | 17% | 4% |  |
| C=C1CC[C@@H]2[C@]3(C)COC(C)(C)O[C@@H]3CC[C@@]2(C)[C@@H]1C/C=C1/C(=O)OC[C@H]1OC(C)=O | 26% | 13% | 14% | 23% | 16% | 25% | 5% |  |
| C=C1CC[C@@H]2[C@]3(C)COC(C)(C)O[C@@H]3CC[C@@]2(C)[C@@H]1C/C=C1/C(=O)OC[C@H]1O | 17% | 15% | 12% | 15% | 16% | 11% | 6% |  |
| C=C1CC[C@H]2[C@@](C)(CCC(=O)[C@@]2(C)C=O)[C@@H]1C/C=C1/C(=O)OC[C@H]1O | 14% | 10% | 10% | 16% | 13% | 12% | 4% |  |
| C=C1CC[C@@H]2[C@](C)(COS(=O)(=O)c3c(C)cc(C)cc3C)[C@H](O)CC[C@@]2(C)[C@@H]1C/C=C1/C(=O)OC[C@H]1OC(C)=O | 26% | 11% | 14% | 31% | 12% | 28% | 6% |  |
| OC[C@@H](O)[C@@H](O)[C@H](O)[C@H](O)CO |  |  |  |  |  | 50% |  |  |
| Cc1c(C)c2c(c(C)c1O)CC[C@@](C)(CCC[C@H](C)CCC[C@H](C)CCCC(C)C)O2 | 55% |  |  |  |  |  |  |  |
| CC(C)OC(=O)C(C)(C)Oc1ccc(C(=O)c2ccc(Cl)cc2)cc1 [FENOFIBRATE] |  | 33% | 33% |  | 32% |  | 17% | Active |
| Cc1ccc(C)c(OCCCC(C)(C)C(=O)O)c1 [GEMFIBROZIL] |  | 28% | 30% |  | 30% |  | 16% | Active |
| C=C1CC[C@@H]2[C@](C)(CO)[C@H](O)CC[C@@]2(C)[C@@H]1C/C=C1/C(=O)OC[C@H]1OC(C)=O | 19% | 15% | 13% | 19% | 13% | 17% | 7% |  |
| CC1CC[C@@H]2[C@](C)(CO)[C@H](O)CC[C@@]2(C)[C@@H]1C/C=C1/C(=O)OC[C@H]1O (stereo partly specified) | 17% | 15% | 17% | 19% | 14% | 15% | 5% |  |
